ChEMBL document CHEMBL1142894, “Preparation of 5-aryl-3-alkylthio-l,2,4-triazoles and corresponding sulfones with antiinflammatory-analgesic activity” (Bioorg Med Chem, 2007)
Active and inactive are the calls of the source. The rule behind the calls is not given here.

How the values were obtained:
Mus musculus [1] = assay: Inhibition of carrageenan-induced paw edema in Swiss albino mouse at 100 mg/kg, po after 90 mins relative to control; assay type: functional; details: 1.5 h
Summary of the method: (§1)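 Oral dosing in 0.5% CMC; vehicle to controls. Then carrageenan (0.5 mg/25 ll, freshly suspended in 154 mM saline) injected into the right hind paw subplantar tissue; saline into the left paw. Right-left footpad thickness difference measured by dial gauge calliper every 90 min over 6 h. Inhibition % is relative to vehicle control. n = 6; mean ± SEM.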

Mus musculus [2] = assay: Inhibition of carrageenan-induced paw edema in Swiss albino mouse at 200 mg/kg, po after 270 mins relative to control; assay type: functional; details: 4.5 h; summary of the method: as §1
Mus musculus [3] = assay: Inhibition of carrageenan-induced paw edema in Swiss albino mouse at 25 mg/kg, po after 180 mins relative to control; assay type: functional; details: 3 h; summary of the method: as §1
Mus musculus [4] = assay: Inhibition of carrageenan-induced paw edema in Swiss albino mouse at 50 mg/kg, po after 180 mins relative to control; assay type: functional; details: 3 h; summary of the method: as §1
Mus musculus [5] = assay: Antiinflammatory activity against carrageenan-induced paw edema in Swiss albino mouse assessed as swelling thickness at 100 mg/kg, po after 270 mins; assay type: functional; summary of the method: as §1
Mus musculus [6] = assay: Inhibition of carrageenan-induced paw edema in Swiss albino mouse at 50 mg/kg, po after 270 mins relative to control; assay type: functional; details: 4.5 h
Summary of the method: (§2)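 Mice, n = 6 per group. Test agent given orally as a suspension in 0.5% sodium CMC in distilled water; controls received vehicle only. Afterwards, 0.5 mg/25 ll carrageenan in saline (154 mM NaCl) injected subplantar into the right hind paw, saline into the left. Right-minus-left footpad thickness measured by dial gauge caliper every 90 min for 6 h. Inhibition is relative to vehicle-control group means.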

Mus musculus [7] = assay: Inhibition of carrageenan-induced paw edema in Swiss albino mouse at 100 mg/kg, po after 180 mins relative to control; assay type: functional; details: 3 h; summary of the method: as §1
Mus musculus [8] = assay: Antiinflammatory activity against carrageenan-induced paw edema in Swiss albino mouse assessed as swelling thickness at 50 mg/kg, po after 360 mins; assay type: functional; summary of the method: as §1
Mus musculus [9] = assay: Inhibition of carrageenan-induced paw edema in Swiss albino mouse at 200 mg/kg, po after 360 mins relative to control; assay type: functional; details: 6 h; summary of the method: as §1
Mus musculus [10] = assay: Antiinflammatory activity against carrageenan-induced paw edema in Swiss albino mouse assessed as swelling thickness at 200 mg/kg, po after 360 mins; assay type: functional; summary of the method: as §1
Mus musculus [11] = assay: Inhibition of carrageenan-induced paw edema in Swiss albino mouse at 25 mg/kg, po after 90 mins relative to control; assay type: functional; details: 1.5 h; summary of the method: as §1
Mus musculus [12] = assay: Inhibition of carrageenan-induced paw edema in Swiss albino mouse at 200 mg/kg, po after 90 mins relative to control; assay type: functional; details: 1.5 h; summary of the method: as §1
Mus musculus [13] = assay: Antiinflammatory activity against carrageenan-induced paw edema in Swiss albino mouse assessed as swelling thickness at 50 mg/kg, po after 90 mins; assay type: functional; summary of the method: as §1
Mus musculus [14] = assay: Acute toxicity in Swiss albino mouse assessed as lethal effect at 200 mg/kg/day, po after 72 hrs; assay type: organism-based; parameters: route oral; details: in vivo
Summary of the method: (§3)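 Oral single dose suspended in 0.5% carboxymethylcellulose, given after a 24 h fast; food and water returned 1 h after dosing. Vehicle-only controls. Mice observed at 1 h, then once daily for 72 h, for toxic signs and mortality.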

Mus musculus [15] = assay: Antiinflammatory activity against carrageenan-induced paw edema in Swiss albino mouse assessed as swelling thickness at 50 mg/kg, po after 270 mins; assay type: functional; summary of the method: as §1
Mus musculus [16] = assay: Inhibition of carrageenan-induced paw edema in Swiss albino mouse at 200 mg/kg, po after 180 mins relative to control; assay type: functional; details: 3 h; summary of the method: as §1
Mus musculus [17] = assay: Antiinflammatory activity against carrageenan-induced paw edema in Swiss albino mouse assessed as swelling thickness at 100 mg/kg, po after 180 mins; assay type: functional; summary of the method: as §1
Mus musculus [18] = assay: Inhibition of carrageenan-induced paw edema in Swiss albino mouse at 25 mg/kg, po after 360 mins relative to control; assay type: functional; details: 6 h; summary of the method: as §1
Mus musculus [19] = assay: Acute toxicity in Swiss albino mouse assessed as lethal effect at 50 mg/kg/day, po after 72 hrs; assay type: organism-based; parameters: route oral; details: in vivo; summary of the method: as §3
Mus musculus [20] = assay: Antiinflammatory activity against carrageenan-induced paw edema in Swiss albino mouse assessed as swelling thickness at 25 mg/kg, po after 360 mins; assay type: functional; summary of the method: as §1
Mus musculus [21] = assay: Analgesic activity against p-benzoquinone-induced abdominal constriction in Swiss albino mouse assessed as number of writhings at 100 mg/kg, po; assay type: functional, Abdomen
Summary of the method: (§4)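 Test samples given orally in 0.5% CMC; vehicle to controls. 60 min later, 2.5% (v/v) p-benzoquinone in distilled water, 0.1 ml/10 g, given i.p. Mice housed singly; writhes counted for 15 min starting 5 min after injection. Activity is % change from vehicle controls. n = 6; mean ± SEM.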

Mus musculus [22] = assay: Antiinflammatory activity against carrageenan-induced paw edema in Swiss albino mouse assessed as swelling thickness at 100 mg/kg, po after 360 mins; assay type: functional; summary of the method: as §1
Mus musculus [23] = assay: Antiinflammatory activity against carrageenan-induced paw edema in Swiss albino mouse assessed as swelling thickness at 25 mg/kg, po after 180 mins; assay type: functional; summary of the method: as §1
Mus musculus [24] = assay: Inhibition of carrageenan-induced paw edema in Swiss albino mouse at 50 mg/kg, po after 90 mins relative to control; assay type: functional; details: 1.5 h; summary of the method: as §2
Mus musculus [25] = assay: Inhibition of carrageenan-induced paw edema in Swiss albino mouse at 100 mg/kg, po after 270 mins relative to control; assay type: functional; details: 4.5 h; summary of the method: as §1
Mus musculus [26] = assay: Antiinflammatory activity against carrageenan-induced paw edema in Swiss albino mouse assessed as swelling thickness at 200 mg/kg, po after 270 mins; assay type: functional; summary of the method: as §1
Mus musculus [27] = assay: Inhibition of p-benzoquinone-induced writhing in Swiss albino mouse at 200 mg/kg, po relative to control; assay type: functional
Summary of the method: (§5)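 Mice, n = 6 per group, dosed orally with a suspension in 0.5% sodium CMC. 60 min later, 0.1 ml/10 g of 2.5% […] p-benzoquinone in distilled water given ip. Abdominal writhes counted per animal for 15 min, starting 5 min after injection. Expressed as % change in mean writhing count versus vehicle controls.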

Mus musculus [28] = assay: Inhibition of carrageenan-induced paw edema in Swiss albino mouse at 25 mg/kg, po after 270 mins relative to control; assay type: functional; details: 4.5 h; summary of the method: as §1
Mus musculus [29] = assay: Analgesic activity against p-benzoquinone-induced abdominal constriction in Swiss albino mouse assessed as number of writhings at 50 mg/kg, po; assay type: functional, Abdomen; summary of the method: as §4
Mus musculus [30] = assay: Gastric-ulcerogenic effect in Swiss albino mouse assessed as lesions at 50 mg/kg, po; assay type: functional, organism-based; parameters: dose 50 mg/kg
Summary of the method: (§6)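 Mice killed under deep ether anesthesia 3 h after the writhing test; the oral dose in 0.5% CMC was the one used in that test. Stomachs removed, opened along the great curvature and examined under a dissecting microscope for lesions or bleeding. Reported as ratio of ulceration; n = 6.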

Mus musculus [31] = assay: Acute toxicity in Swiss albino mouse assessed as lethal effect at 100 mg/kg/day, po after 72 hrs; assay type: organism-based; parameters: route oral; details: in vivo; summary of the method: as §3
Mus musculus [32] = assay: Antiinflammatory activity against carrageenan-induced paw edema in Swiss albino mouse assessed as swelling thickness at 25 mg/kg, po after 270 mins; assay type: functional; summary of the method: as §1
Mus musculus [33] = assay: Antiinflammatory activity against carrageenan-induced paw edema in Swiss albino mouse assessed as swelling thickness at 50 mg/kg, po after 180 mins; assay type: functional; summary of the method: as §1
Mus musculus [34] = assay: Gastric-ulcerogenic effect in Swiss albino mouse assessed as lesions at 25 mg/kg, po; assay type: functional, organism-based; parameters: dose 25 mg/kg; summary of the method: as §6
Mus musculus [35] = assay: Inhibition of p-benzoquinone-induced writhing in Swiss albino mouse at 50 mg/kg, po relative to control; assay type: functional; summary of the method: as §5
Mus musculus [36] = assay: Acute toxicity in Swiss albino mouse assessed as lethal effect at 25 mg/kg/day, po after 72 hrs; assay type: organism-based; parameters: route oral; details: in vivo; summary of the method: as §3
Mus musculus [37] = assay: Analgesic activity against p-benzoquinone-induced abdominal constriction in Swiss albino mouse assessed as number of writhings at 25 mg/kg, po; assay type: functional, Abdomen; summary of the method: as §4
Mus musculus [38] = assay: Inhibition of p-benzoquinone-induced writhing in Swiss albino mouse at 25 mg/kg, po relative to control; assay type: functional; summary of the method: as §5
Mus musculus [39] = assay: Antiinflammatory activity against carrageenan-induced paw edema in Swiss albino mouse assessed as swelling thickness at 200 mg/kg, po after 180 mins; assay type: functional; summary of the method: as §1
Mus musculus [40] = assay: Antiinflammatory activity against carrageenan-induced paw edema in Swiss albino mouse assessed as swelling thickness at 25 mg/kg, po after 90 mins; assay type: functional; summary of the method: as §1
Mus musculus [41] = assay: Inhibition of carrageenan-induced paw edema in Swiss albino mouse at 50 mg/kg, po after 360 mins relative to control; assay type: functional; details: 6 h; summary of the method: as §2
Mus musculus [42] = assay: Analgesic activity against p-benzoquinone-induced abdominal constriction in Swiss albino mouse assessed as number of writhings at 200 mg/kg, po; assay type: functional, Abdomen; summary of the method: as §4
Mus musculus [43] = assay: Inhibition of p-benzoquinone-induced writhing in Swiss albino mouse at 100 mg/kg, po relative to control; assay type: functional; summary of the method: as §5
Mus musculus [44] = assay: Antiinflammatory activity against carrageenan-induced paw edema in Swiss albino mouse assessed as swelling thickness at 100 mg/kg, po after 90 mins; assay type: functional; summary of the method: as §1
Mus musculus [45] = assay: Inhibition of carrageenan-induced paw edema in Swiss albino mouse at 100 mg/kg, po after 360 mins relative to control; assay type: functional; details: 6 h; summary of the method: as §1
Mus musculus [46] = assay: Antiinflammatory activity against carrageenan-induced paw edema in Swiss albino mouse assessed as swelling thickness at 200 mg/kg, po after 90 mins; assay type: functional; summary of the method: as §1

CS(=O)(=O)c1nc(-c2ccccc2Cl)n[nH]1
inhibition in vivo at 100 mg/kg (Mus musculus [1]): 21.9%
inhibition in vivo at 200 mg/kg (Mus musculus [2]): 7.7%
inhibition in vivo at 25 mg/kg (Mus musculus [3]): 4.2%
inhibition in vivo at 50 mg/kg (Mus musculus [4]): 30.6%
Activity (Mus musculus [5]): 41.3 10^-2mm
inhibition in vivo at 50 mg/kg (Mus musculus [6]): 33.5%
inhibition in vivo at 100 mg/kg (Mus musculus [7]): 24.3%
Activity (Mus musculus [8]): 45.5 10^-2mm
inhibition in vivo at 200 mg/kg (Mus musculus [9]): 9.6%
Activity (Mus musculus [10]): 65.1 10^-2mm
inhibition in vivo at 25 mg/kg (Mus musculus [11]): 7.7%
inhibition in vivo at 200 mg/kg (Mus musculus [12]): 6.4%
Activity (Mus musculus [13]): 39.1 10^-2mm
Activity (Mus musculus [14]): Non-toxic
Activity (Mus musculus [15]): 43.1 10^-2mm
inhibition in vivo at 200 mg/kg (Mus musculus [16]): 8.1%
Activity (Mus musculus [17]): 39 10^-2mm
inhibition in vivo at 25 mg/kg (Mus musculus [18]): 6.8%
Activity (Mus musculus [19]): Non-toxic
Activity (Mus musculus [20]): 67.1 10^-2mm
Activity (Mus musculus [21]): 32.2
Activity (Mus musculus [22]): 44.5 10^-2mm
Activity (Mus musculus [23]): 56.9 10^-2mm
inhibition in vivo at 50 mg/kg (Mus musculus [24]): 26.5%
inhibition in vivo at 100 mg/kg (Mus musculus [25]): 29.8%
Activity (Mus musculus [26]): 59.8 10^-2mm
inhibition in vivo at 200 mg/kg (Mus musculus [27]): 11.9%
inhibition in vivo at 25 mg/kg (Mus musculus [28]): 7.1%
Activity (Mus musculus [29]): 30.4
Activity (Mus musculus [30]): Active
Activity (Mus musculus [31]): Non-toxic
Activity (Mus musculus [32]): 60.2 10^-2mm
Activity (Mus musculus [33]): 41.2 10^-2mm
Activity (Mus musculus [34]): Active
inhibition in vivo at 50 mg/kg (Mus musculus [35]): 40.9%
Activity (Mus musculus [36]): Non-toxic
Activity (Mus musculus [37]): 40.1
inhibition in vivo at 25 mg/kg (Mus musculus [38]): 21.9%
Activity (Mus musculus [39]): 54.6 10^-2mm
Activity (Mus musculus [40]): 49.1 10^-2mm
inhibition in vivo at 50 mg/kg (Mus musculus [41]): 36.8%
Activity (Mus musculus [42]): 45.3
inhibition in vivo at 100 mg/kg (Mus musculus [43]): 31.9%
Activity (Mus musculus [44]): 35 10^-2mm
inhibition in vivo at 100 mg/kg (Mus musculus [45]): 35.3%
Activity (Mus musculus [46]): 49.8 10^-2mm
